The source made the active and inactive calls.
Columns and labels:
[1] = target: RAC-alpha serine/threonine-protein kinase (Mus musculus) (UniProt P31750); assay: Inhibition of Akt phosphorylation in mouse RAW264.7 cells infected with Salmonella enterica serovar Typhimurium ATCC 14028 assessed as decrease of phosphorylated GSK3-beta level at 1 uM after 8 hrs by Western blotting; type: cell-based
Procedure, shortened: (§1)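 Infected RAW264.7 cells were treated for 8 h and then lysed in M-PER on ice. Lysates (25 μg/lane) were run on SDS gels and transferred to nitrocellulose. Membranes were blocked with 3% skim milk in TBS, incubated with primary antibody for 12 h at 4°C and then HRP secondary, and detected by enhanced chemiluminescence.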

RAW264.7 [2] = assay: Cytotoxicity against Salmonella enterica serovar Typhimurium ATCC 14028 infected in mouse RAW264.7 cells assessed as cell viability at 1 uM after 24 hrs by MTT assay; type: cell-based; details: raw264.7, 24 h
Salmonella typhimurium [3] = assay: Antimicrobial activity against Salmonella enterica serovar Typhimurium ATCC 14028 infected in mouse RAW264.7 cells assessed as inhibition of intracellular bacterial growth at 1 uM after 4 hrs; type: functional, organism-based, Salmonella enterica subsp. enterica serovar Typhimurium
Procedure, shortened: (§2)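 RAW264.7 cells were seeded at 5.0 × 10^5 cells/well for 12–16 h. Log-phase bacteria (1:33 subculture, 3 h in LB, 37°C) were added at MOI 25 for 30 min. Extracellular bacteria were killed with 100 μg/ml gentamicin for 1 h, then washed off. Cells were treated in medium with 10% FBS and 10 μg/ml gentamicin (DMSO 0.1% final) and lysed with 0.1% Triton X-100. CFU were counted on LB agar after 16 h at 37°C.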

[4] = target: RAC-alpha serine/threonine-protein kinase (Mus musculus) (UniProt P31750); assay: Inhibition of Akt phosphorylation in mouse RAW264.7 cells infected with Salmonella enterica serovar Typhimurium ATCC 14028 assessed as decrease of p-308Thr-Akt level after 8 hrs by Western blotting; type: cell-based; procedure, shortened: as §1
Salmonella typhimurium [5] = assay: Antimicrobial activity against Salmonella enterica serovar Typhimurium ATCC 14028 at 1 to 5 uM after 480 mins; type: functional, organism-based; details: Salmonella enterica subsp. enterica serovar Typhimurium
[6] = target: RAC-alpha serine/threonine-protein kinase (Mus musculus) (UniProt P31750); assay: Inhibition of Akt phosphorylation in mouse RAW264.7 cells infected with Salmonella enterica serovar Typhimurium ATCC 14028 assessed as decrease of p-473Ser-Akt level after 8 hrs by Western blotting; type: cell-based; procedure, shortened: as §1
Salmonella typhimurium [7] = assay: Antimicrobial activity against Salmonella enterica serovar Typhimurium ATCC 14028 infected in human TPA-differentiated THP1 cells; type: functional, organism-based; details: Salmonella enterica subsp. enterica serovar Typhimurium, THP-1
Procedure, shortened: (§3)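 Macrophages were seeded at 5.0 × 10^5 cells/well for 12–16 h; THP-1 cells were first differentiated with 20 nM TPA for 48 h. Bacteria were subcultured 3 h in LB and added at MOI 25 for 30 min. Cells then received 100 μg/ml gentamicin for 1 h and were washed. Treatment was in medium with 10% FBS and 10 μg/ml gentamicin. Survivors were released with 0.1% Triton X-100 and counted as CFU on LB agar after 16 h at 37°C.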

Salmonella typhimurium [8] = assay: Antimicrobial activity against Salmonella enterica serovar Typhimurium ATCC 14028 infected in BALB/c mouse assessed as reduction of spleen bacterial load at 5 mg/kg, administered intragastrically after 24 hrs of post infection qd for 4 days measured on day 5 relative to control; type: functional, Salmonella enterica subsp. enterica serovar Typhimurium; parameters: scale not given: the % may be the effect or the level left; details: route intragastric
Procedure, shortened: (§4)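 Female BALB/c mice, 8–10 weeks old, were infected by intragastric gavage with an overnight culture at 10^5 organisms in 0.1 ml PBS (50% lethal dose). Starting 24 h post-infection, drug in 0.5% methylcellulose–0.1% Tween 80 in water was given by gavage once daily for 4 days at 1, 2.5 or 5 mg/kg, 7–9 mice per group. On day 5 post-infection, liver and spleen were homogenized in 10 ml cold PBS and plated on LB agar to count CFU.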

RAW264.7 [9] = assay: Cytotoxicity against mouse RAW264.7 cells assessed as cell viability after 24 hrs by MTT assay; type: cell-based; details: RAW264.7, 24 h
Salmonella typhimurium [10] = assay: Antimicrobial activity against Salmonella enterica serovar Typhimurium ATCC 14028 infected in mouse RAW264.7 cells assessed as colocalization of organism with autophagosomes at 1 uM after 1 hr by immunofluorescence microscopic analysis relative to control; type: functional, Salmonella enterica subsp. enterica serovar Typhimurium
Procedure, shortened: (§5)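 RAW264.7 cells were fixed in 4% formaldehyde for 20 min at 25°C, permeabilized with 0.5% Triton X-100, and blocked overnight in 3% BSA. Staining used primary antibody (anti-LC3 for autophagosomes) for 1 h, then fluorescent secondary antibody for 1 h, with DAPI for nuclei. Slides were read by wide-field or confocal microscopy. For colocalization, only bacteria in direct contact with autophagosomes in 3-D confocal images were scored. Giant puncta were defined as ≥1 μm.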

Salmonella typhimurium [11] = assay: Antimicrobial activity against Salmonella enterica serovar Typhimurium ATCC 14028 infected in mouse RAW264.7 cells assessed as inhibition of intracellular bacterial growth at 1 uM after 4 hrs in presence of vacuolar ATPase inhibitor bafilomycin A1; type: functional, organism-based; details: Salmonella enterica subsp. enterica serovar Typhimurium; procedure, shortened: as §3
Salmonella typhimurium [12] = assay: Antimicrobial activity against Salmonella enterica serovar Typhimurium ATCC 14028 infected in mouse RAW264.7 cells transfected with shRNA assessed as reduction of Beclin-1 expression at 1 uM after 2 hrs by immunoblotting relative to control; type: functional, Salmonella enterica subsp. enterica serovar Typhimurium; parameters: scale not given: the % may be the effect or the level left
Procedure, shortened: (§6)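 Beclin-1 or Atg7 shRNA plasmids, with GFP shRNA as control, were nucleofected into RAW264.7 cells (2 × 10^6 cells, 2 μg DNA). Stable clones were selected with 2 μg/ml puromycin and kept in 1 μg/ml. Knockdown was measured by immunoblotting.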

Salmonella typhimurium [13] = assay: Antimicrobial activity against Salmonella enterica serovar Typhimurium ATCC 14028 infected in mouse RAW264.7 cells assessed as inhibition of intracellular bacterial growth at 1 uM after 8 to 24 hrs in presence of gentamicin; type: functional, organism-based; details: Salmonella enterica subsp. enterica serovar Typhimurium; procedure, shortened: as §3
Salmonella typhimurium [14] = assay: Antimicrobial activity against Salmonella enterica serovar Typhimurium ATCC 14028 infected in BALB/c mouse assessed as reduction of liver bacterial load at 5 mg/kg, administered intragastrically after 24 hrs of post infection qd for 4 days measured on day 5 relative to control; type: functional, Salmonella enterica subsp. enterica serovar Typhimurium; parameters: scale not given: the % may be the effect or the level left; details: route intragastric; procedure, shortened: as §4
Salmonella typhimurium [15] = assay: Antimicrobial activity against Salmonella enterica serovar Typhimurium ATCC 14028 infected in BALB/c mouse assessed as increase of host survival days at 2.5 mg/kg, po administered after 24 hrs of post infection qd relative to control
RAW264.7 [16] = assay: Induction of autophagy in mouse RAW264.7 cells assessed as LC3-positive puncta with diameter greater than 1 uM in cytoplasm at 1 uM by immunofluorescence microscopic analysis; type: functional, cell-based; procedure, shortened: as §5
Salmonella typhimurium [17] = assay: Antimicrobial activity against Salmonella enterica serovar Typhimurium ATCC 14028 infected in mouse J774.1 cells; type: functional, organism-based; details: Salmonella enterica subsp. enterica serovar Typhimurium; procedure, shortened: as §3
RAW264.7 [18] = assay: Cytotoxicity against mouse RAW264.7 cells assessed as cell viability at 1 uM after 24 hrs by MTT assay; type: cell-based; details: raw264.7, 24 h
Salmonella typhimurium [19] = assay: Antimicrobial activity against Salmonella enterica serovar Typhimurium ATCC 14028 infected in BALB/c mouse assessed as reduction of liver bacterial load at 2.5 mg/kg, administered intragastrically after 24 hrs of post infection qd for 4 days measured on day 5 relative to control; type: functional, Salmonella enterica subsp. enterica serovar Typhimurium; parameters: scale not given: the % may be the effect or the level left; details: route intragastric; procedure, shortened: as §4
Salmonella typhimurium [20] = assay: Antimicrobial activity against Salmonella enterica serovar Typhimurium ATCC 14028 infected in mouse RAW264.7 cells transfected with HA-tagged CA-Akt1 assessed as inhibition of intracellular bacterial survival at 1 uM after 2 hrs; type: functional, organism-based; details: Salmonella enterica subsp. enterica serovar Typhimurium; procedure, shortened: as §3
Salmonella typhimurium [21] = assay: Antimicrobial activity against Salmonella enterica serovar Typhimurium ATCC 14028 infected in mouse RAW264.7 cells transfected with shRNA assessed as reduction of Atg7 expression at 1 uM after 2 hrs by immunoblotting relative to control; type: functional, Salmonella enterica subsp. enterica serovar Typhimurium; parameters: scale not given: the % may be the effect or the level left; procedure, shortened: as §6
Salmonella typhimurium [22] = assay: Antimicrobial activity against Salmonella enterica serovar Typhimurium ATCC 14028 infected in mouse RAW264.7 cells assessed as reduction in bacterial load at 1 uM after 8 hrs by immunofluorescent staining; type: functional, Salmonella enterica subsp. enterica serovar Typhimurium; parameters: scale not given: the % may be the effect or the level left; procedure, shortened: as §5
RAW264.7 [23] = assay: Induction of autophagy in mouse RAW264.7 cells assessed as increase of LC3 punctum formation at 1 uM by immunofluorescence microscopic analysis; type: functional, cell-based; procedure, shortened: as §5
Salmonella typhimurium [24] = assay: Antimicrobial activity against Salmonella enterica serovar Typhimurium ATCC 14028 infected in mouse RAW264.7 cells assessed as reduction of bacterial count at 1 uM pretreated 30 mins before infection measured after 1 hr; type: functional, organism-based; details: Salmonella enterica subsp. enterica serovar Typhimurium
Procedure, shortened: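 Bacteria were pre-exposed to vehicle (DMSO) or 1 μM drug in culture medium for 30 min. They were then used to infect RAW264.7 cells at MOI 25 for 30 min, followed by 100 μg/ml gentamicin for 1 h and PBS washes. Intracellular bacteria were counted as CFU 1 h later after Triton X-100 lysis.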

Salmonella typhimurium [25] = assay: Antimicrobial activity against Salmonella enterica serovar Typhimurium ATCC 14028 infected in mouse RAW264.7 cells transfected with HA-tagged CA-Akt1 assessed as inhibition of intracellular bacterial survival at 1 uM after 8 hrs; type: functional, organism-based; details: Salmonella enterica subsp. enterica serovar Typhimurium; procedure, shortened: as §3
Salmonella typhimurium [26] = assay: Antimicrobial activity against Salmonella enterica serovar Typhimurium ATCC 14028 infected in mouse RAW264.7 cells assessed as reduction of bacterial survival at 1 uM after 2 hrs relative to control; type: functional, Salmonella enterica subsp. enterica serovar Typhimurium; procedure, shortened: as §2
Salmonella typhimurium [27] = assay: Antimicrobial activity against Salmonella enterica serovar Typhimurium ATCC 14028 infected in mouse RAW264.7 cells assessed as inhibition of intracellular bacterial growth after 8 hrs; type: functional, organism-based, Salmonella enterica subsp. enterica serovar Typhimurium; details: ATCC 14028, RAW264.7, 8 h; procedure, shortened: as §2
Salmonella typhimurium [28] = assay: Antimicrobial activity against Salmonella enterica serovar Typhimurium ATCC 14028 infected in mouse RAW264.7 cells assessed as inhibition of intracellular bacterial growth at 1 uM after 8 hrs; type: functional, Salmonella enterica subsp. enterica serovar Typhimurium; parameters: scale not given: the % may be the effect or the level left; procedure, shortened: as §2
Salmonella typhimurium [29] = assay: Antimicrobial activity against Salmonella enterica serovar Typhimurium ATCC 14028 infected in BALB/c mouse assessed as reduction of spleen bacterial load at 2.5 mg/kg, administered intragastrically after 24 hrs of post infection qd for 4 days measured on day 5 relative to control; type: functional, Salmonella enterica subsp. enterica serovar Typhimurium; parameters: scale not given: the % may be the effect or the level left; details: route intragastric; procedure, shortened: as §4

RAC-alpha serine/threonine-protein kinase (Mus musculus), sequence (P31750 whole entry): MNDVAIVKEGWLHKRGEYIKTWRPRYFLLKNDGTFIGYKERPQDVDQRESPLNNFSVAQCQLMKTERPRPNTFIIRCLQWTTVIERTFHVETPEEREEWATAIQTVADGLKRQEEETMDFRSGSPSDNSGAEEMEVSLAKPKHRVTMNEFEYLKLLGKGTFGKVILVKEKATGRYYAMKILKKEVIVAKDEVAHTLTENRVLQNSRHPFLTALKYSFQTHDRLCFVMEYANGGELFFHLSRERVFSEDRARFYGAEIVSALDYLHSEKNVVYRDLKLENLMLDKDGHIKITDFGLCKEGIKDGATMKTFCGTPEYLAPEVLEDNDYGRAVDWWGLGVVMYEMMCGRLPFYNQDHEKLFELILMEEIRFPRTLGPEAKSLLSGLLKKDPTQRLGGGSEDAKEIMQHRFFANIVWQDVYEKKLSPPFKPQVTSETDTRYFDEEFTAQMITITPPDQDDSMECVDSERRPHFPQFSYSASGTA

Compound: NCC(=O)Nc1ccc(-n2nc(C(F)(F)F)cc2-c2ccc3c(ccc4ccccc43)c2)cc1 [AR-12]
- inhibition [1]: Active
- Activity (RAW264.7 [2]): Non-toxic
- Activity (Salmonella typhimurium [3]): Active
- inhibition [4]: Dose-dependent effect
- Activity (Salmonella typhimurium [5]): inactive
- inhibition [6]: Dose-dependent effect
- Activity (Salmonella typhimurium [7]): Active
- Activity (Salmonella typhimurium [8]): 90%
- IC50 (RAW264.7 [9]): > 10000 nM
- Activity (Salmonella typhimurium [10]): 21.2%
- Activity (Salmonella typhimurium [11]): Active
- Activity (Salmonella typhimurium [12]): 83%
- Activity (Salmonella typhimurium [13]): Active
- Activity (Salmonella typhimurium [14]): 96%
- Survival (Salmonella typhimurium [15]): 8.1 days
- Activity (RAW264.7 [16]): Active
- Activity (Salmonella typhimurium [17]): Active
- Activity (RAW264.7 [18]): Non-toxic
- Activity (Salmonella typhimurium [19]): 99%
- Activity (Salmonella typhimurium [20]): Active
- Activity (Salmonella typhimurium [21]): 43%
- Activity (Salmonella typhimurium [22]): 82%
- Activity (RAW264.7 [23]): Active
- Activity (Salmonella typhimurium [24]): inactive
- Activity (Salmonella typhimurium [25]): inactive
- Activity (Salmonella typhimurium [26]): 25%
- IC50 (Salmonella typhimurium [27]): 200 nM
- Activity (Salmonella typhimurium [28]): 90%
- Activity (Salmonella typhimurium [29]): 98%

Source: ChEMBL document CHEMBL1649299, “Eradication of intracellular Salmonella enterica serovar Typhimurium with a small-molecule, host cell-directed agent” (Antimicrob Agents Chemother, 2009)
